Here are results for 17 molecules from ChEMBL document CHEMBL3875231, “From Dynamic Combinatorial Chemistry to in Vivo Evaluation of Reversible and Irreversible Myeloperoxidase Inhibitors” (ACS Med Chem Lett, 2017).

Assay [1] addresses T1, Myeloperoxidase (Homo sapiens) (UniProt P05164).
T1 sequence (whole entry): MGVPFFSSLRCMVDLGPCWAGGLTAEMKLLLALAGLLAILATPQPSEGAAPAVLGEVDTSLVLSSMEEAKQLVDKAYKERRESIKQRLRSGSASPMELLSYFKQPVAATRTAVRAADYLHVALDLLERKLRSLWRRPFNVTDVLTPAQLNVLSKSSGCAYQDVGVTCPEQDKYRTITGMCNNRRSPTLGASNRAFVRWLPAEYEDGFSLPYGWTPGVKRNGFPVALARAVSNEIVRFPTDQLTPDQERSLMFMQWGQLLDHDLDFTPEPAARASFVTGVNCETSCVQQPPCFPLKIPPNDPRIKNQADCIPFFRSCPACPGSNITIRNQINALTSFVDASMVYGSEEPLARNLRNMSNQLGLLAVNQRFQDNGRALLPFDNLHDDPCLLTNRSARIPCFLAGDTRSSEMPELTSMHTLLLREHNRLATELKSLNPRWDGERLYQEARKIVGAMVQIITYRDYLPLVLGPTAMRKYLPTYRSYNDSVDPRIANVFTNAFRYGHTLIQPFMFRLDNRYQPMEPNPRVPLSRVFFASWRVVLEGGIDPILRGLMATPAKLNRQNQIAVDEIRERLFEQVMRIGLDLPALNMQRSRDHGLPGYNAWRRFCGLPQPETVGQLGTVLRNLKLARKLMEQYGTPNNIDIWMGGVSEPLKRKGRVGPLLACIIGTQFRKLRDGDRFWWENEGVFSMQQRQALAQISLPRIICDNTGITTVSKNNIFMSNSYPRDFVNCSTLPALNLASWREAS
Kind of assay: Inhibition of human MPO assessed as residual activity in presence of H2O2. On the set-up: concentration or dose not given beside the values. A digest of the protocol:
(§1)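 Ligand and MPO were mixed with or without H2O2, then diluted 100-fold, and the residual enzymatic activity was measured. An H2O2-alone mixture served as control.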

Assay [2] concerns the target T2, Myeloperoxidase (Homo sapiens, UniProt P05164).
T2 sequence (P05164 whole entry): T1 sequence (whole entry)
Briefly: (§2) Inhibition of human MPO.

Assay [3] addresses T1, Myeloperoxidase (Homo sapiens). Described as §2. On the set-up: concentration or dose not given beside the values. The settings on record: concentration not given here.
The target is the same in assay [4]. Briefly: Inhibition of human MPO assessed as residual activity in absence of […]. Also noted: concentration or dose not given beside the values. A digest of the protocol:
as §1

Assay [5] has the same target. Briefly: Inhibition of human MPO assessed as rate constant for reduction of PorFe(4)=O to PorFe(4)-OH in presence of H2O2 by stopped-flow method.
In assay [6] the test system is Rattus norvegicus. Briefly: Ex vivo inhibition of MPO activity in peritoneal exudate of Wistar albino rat model of carrageenan-induced inflammation assessed as reduction in H2O2-dependent oxidation of TMB at 10 mg/kg, iv measured after 24 hrs. Type of assay: functional, organism-based. A digest of the protocol:
(§3)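 Male Wistar Han rats had inflammation induced by intraperitoneal carrageenan, then received ligand at 10 mg/kg intravenously. Peritoneal liquid was collected. MPO concentration was measured at 24 h, and MPO activity at 24 h and at 48 h after drug administration. Comparators were carrageenan-only rats and reference rats not treated with carrageenan.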

For assay [7], the target named is T1, Myeloperoxidase (Homo sapiens). Kind of assay: Irreversible inhibition of human MPO in presence of H2O2 by stopped-flow method.
Assay [8] relates to Rattus norvegicus. Kind of assay: Ex vivo inhibition of MPO activity in peritoneal exudate of Wistar albino rat model of carrageenan-induced inflammation assessed as reduction in H2O2-dependent oxidation of TMB at 10 mg/kg, iv measured after 48 hrs. Type of assay: functional, organism-based. A digest of the protocol:
as §3

Assay [9] deals with T2, Myeloperoxidase. Briefly: Irreversible inhibition of MPO (unknown origin). A digest of the protocol:
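MPO was preincubated with ligand, with or without H2O2, alongside an H2O2-alone control. The mixture was then diluted 100-fold, residual enzymatic activity was measured, and inactivation was expressed as percent loss of activity.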

Assay [10] concerns the target T1, Myeloperoxidase (Homo sapiens). Briefly: Reversible inhibition of human MPO assessed as rate constant for reduction of PorFe(4)-OH to ferric MPO in presence of H2O2 by stopped-flow method.
For assay [11] the target is unchanged. Briefly: Inhibition of human MPO assessed as soret band formation at 429 nanometer in presence of H2O2 by stopped-flow method.
Assay [12] concerns Rattus norvegicus. Kind of assay: Anti-inflammatory activity in Wistar albino rat assessed as inhibition of carrageenan-induced MPO release at 10 mg/kg, iv measured after 24 hrs by ELISA. Type of assay: functional, organism-based. A digest of the protocol:
as §3
On the technique in general: ELISA stands for enzyme-linked immunosorbent assay.

The structures appear in SMILES notation. Activity calls are given as the source filed them. The calls are words filed in the database; no cut-off is given here.

By IC50 is commonly meant the midpoint of a concentration-inhibition curve. As usually defined, the inhibition is the share of the control response that was lost under treatment. As to `COc1ccc(/C=N/NC(=O)c2ccncc2)cc1O`, the Activity in [1] was 87%; in [4] it was 88%. This molecule gave an IC50 in assay [2] of 430 nM. The molecule further showed an inhibition in [3] of 91%.
For `CN(C)c1ccc(/C=N/NC(=O)c2ccncc2)cc1` [N'-(4-DIMETHYLAMINOBENZYLIDENE)ISONICOTINOHYDRAZIDE], the Activity in assay [1] turned out to be 93%; in assay [4] it was 91%. Moreover, half-maximal inhibition in [2] (IC50) required 1620 nM. In assay [3], the inhibition amounted to 100%.
On to `OC/C=N/Nc1nncc2ccccc12`, for which, in [5], the K stood at 3.3 ×10⁵ /M/s. In addition, the Activity worked out at 18% in assay [1] and 82% in [4]. Moreover, the inhibition entry in [6], in assay [7] and in assay [8] was “Active” throughout. This molecule also gave a half-inhibitory concentration (IC50) in [2] of 110 nM.
Regarding `O=C(N/N=C/CO)c1ccncc1`, the Activity in [1] amounted to 94%; in assay [4], 100%. In addition, in [2], the half-maximal inhibitory concentration (IC50) is greater than 5000 nM.
As for `NNC(=O)c1ccncc1` [ISONIAZID], the IC50 in assay [9] worked out at 5000 nM; in [2], 4700 nM. Also, the Activity amounted to 64% in assay [1] and 98% in [4]. This molecule also came in with an inhibition in assay [3] of 61%.
In the case of `NNc1nncc2ccccc12` [HYDRALAZINE], the K in assay [5] came out at 7.1 ×10⁵ /M/s. Moreover, the IC50 in assay [9] and in [2] was 900 nM each time. In addition, the Activity in [1] is 19%; in assay [4], 92%. In [3], the inhibition came to 61%.
For the molecule `CN(C)c1ccc(/C=N/Nc2ccc(F)cc2)cc1`, the Activity in assay [1] turned out to be 84%; in assay [4], 87%. The molecule further showed a 50% inhibitory concentration (IC50) in assay [2] of 3100 nM. The inhibition in [3] is 100%.
Take `CN(C)c1ccc(/C=N/Nc2nncc3ccccc23)cc1`: the K came to 89.3 M⁻¹ s⁻¹ in assay [10] and 7.1 ×10⁵ /M/s in assay [5]. In addition, the Activity in assay [1] is 92%; in [4], 93%. Besides, the inhibition entry in assay [6] and in assay [11] was “Active” each time. In [2], this molecule gave an IC50 of 80 nM. Moreover, the inhibition in assay [3] stood at 100%.
Turning to `OC/C=N/Nc1ccc(F)cc1`, the Activity in assay [1] was 97%; in [4], 107%. This molecule also showed a concentration for half-maximal inhibition (IC50) in assay [2] greater than 5000 nM.
In the case of `NNc1ccc(F)cc1`, the Activity in assay [1] came to 98%; in [4] it was 103%. In addition, the IC50 in assay [2] was greater than 5000 nM. The molecule also showed an inhibition in assay [3] of 61%.
In the case of `COc1ccc(/C=N/Nc2ccc(F)cc2)cc1O`, the results for the Activity in [1] and in [4] were 92% and 81%, respectively. Also, 1130 nM corresponded to half-maximal inhibition in [2] (IC50). The same molecule had an inhibition in [3] of 91%.
As for `COc1cc(/C=N/Nc2nncc3ccccc23)ccc1O`, in assay [5], the K amounted to 2.8 ×10⁵ /M/s. Besides, the figures for the Activity in assay [1] and in assay [4] were 22% and 87%, respectively. Also, in [7], the inhibition result was “Active”. In addition, the IC50 in assay [2] amounted to 340 nM. In [3], this molecule yielded an inhibition of 82%.
As to `COc1cc(/C=N/Nc2ccc(F)cc2)ccc1O`, the Activity amounted to 98% in assay [1] and 89% in assay [4]. This molecule also returned an IC50 in assay [2] of 1200 nM. In assay [3], this molecule returned an inhibition of 82%.
Turning to `Cc1ccc(NN)cc1`, the inhibition in assay [3] was found to be 61%.
Consider `COc1cc(/C=N/NC(=O)c2ccncc2)ccc1O` [FTIVAZIDE], for which the results for the Activity in [1] and in [4] were 91% and 96%, respectively. The same molecule returned an IC50 in assay [2] of 460 nM. The molecule further registered an inhibition in assay [3] of 82%.
Turning to `NNc1cccc2ccccc12`, the inhibition in assay [3] came to 61%.
On to `COc1ccc(/C=N/Nc2nncc3ccccc23)cc1O`, for which the Activity in assay [1] worked out at 25%; in assay [4], 93%. The inhibition result in [6], in [12] and in assay [8] was “Active” in each case. The IC50 in assay [2] amounted to 150 nM. This molecule yielded an inhibition in assay [3] of 91%.
